Efflux pump mplx: blocks antifungal efflux pumps in multiplex yeast assay | inhibition, % at 10 µM | S. cerevisiae Candida pump triplex, Nile Red efflux | 330,000 compounds, 0.44% hits;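 active = plate passing quality check with inhibition over a set limit, or well fluorescence over plate mean plus 4 SD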;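 also: Nile Red retained in pooled yeast measured as flow cytometry median fluorescence; higher means more Nile Red kept so more efflux inhibition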
Arrestin-AP2 inh: blocks beta-arrestin peptide binding to AP2 adaptin. FITC-arrestin peptide / GST-AP2 beads, flow cytometry; AP2 beta2 appendage carries R879A mutation. inhibition, % at 10 µM. 340,000 compounds, 0.31% hits;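 active = inhibition above a set limit, near 3 SD of compounds lacking own fluorescence, cut at about 54% in these data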
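System: GST-AP2 R879A bound to glutathione beads, E. coli-expressed. Also added: 50 nM FITC-arrestin peptide. Schedule: compound with beads 12 min RT, then probe 1 h RT. Signal: bead flow cytometry, FITC channel. Read-out basis: percent response.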
Neddyl block: cullin neddylation inhibition. P61081+Q13564. TR-FRET cullin neddylation, biochemical. inhibition, % at 25 µM. 360,000 compounds, 0.58% hits; in the data active = inhibition above about 36%
DSG3 Ab inh: blocks pemphigus antibody binding to human desmoglein-3. P32926. DSG3-coupled beads, scFv-anti-DSG3-GFP binding, flow cytometry; hits give low values. binding (percent of control), % at 10 µM. 310,000 compounds, 0.48% hits. AID 588358;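 active = binding more than 3 SD below its plate's average and above zero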;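 also: hits lower antibody fragment binding to DSG3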
Yeast cmpd fluor: flagged as fluorescent in efflux inhibitor counter-screen; AID 588517; 1,700 compounds, 4% hits; fluorescence ratio to DMSO, % at 10 µM; shares compounds with Efflux pump mplx; S. cerevisiae AD/pABC3, compound fluorescence, flow cytometry;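 active = fluorescence ratio to DMSO above its plate's cutoff, the plate mean ratio plus 5 SD, cut at about 210% in these data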;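 also: unstained yeast with no Nile Red so the signal is compound autofluorescence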
Mdr1 pump inh: blocks the Candida albicans Mdr1 efflux pump in yeast; S. cerevisiae AD/CaMDR1, Nile Red efflux, flow cytometry; shares compounds with Efflux pump mplx; AID 588518; 1,700 compounds, 1% hits; inhibition, % at 10 µM; in the data active = inhibition above about 26%;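 also: higher means more Nile Red retained so more efflux inhibition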
CaCdr2 efflux inh: Candida Cdr2 efflux pump inhibition; shares compounds with Efflux pump mplx; S. cerevisiae AD/CaCDR2, Nile Red retention, flow cytometry; Nile Red retention ratio vs DMSO, % at 10 µM; 1,700 compounds, 4% hits; AID 588520; in the data active = Nile Red retention ratio vs DMSO above about 190%;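 also: higher ratio means more blocking of Cdr2 efflux of the dye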
CaCdr1 efflux inh: inhibitors of Candida albicans Cdr1 efflux pump; S. cerevisiae AD/CaCDR1, Nile Red efflux, flow cytometry; 1,700 compounds, 1% hits; inhibition, % at 10 µM; shares compounds with Efflux pump mplx;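 active = inhibition above the screen-wide mean plus twice its standard deviation, cut at about 32% in these data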
Arr AP2 CP1: blocks beta-arrestin peptide binding to human AP2; inhibition, % at 10 µM; GST-AP2 beads, FITC arrestin peptide binding, flow cytometry; GST-fused beta2-adaptin appendage, R879A mutant; 1,300 compounds, 2% hits; AID 504908; shares compounds with Arrestin-AP2 inh;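 active = inhibition above a set limit, roughly 3 SD of non-fluorescent compound noise, cut at about 38% in these data; inactive = inhibition at or below that limit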;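 also: loss of bead fluorescence from 50 nM FITC arrestin peptide bound to appendage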
GST GSH counter: GST-GSH bead binding interference, counter-screen. shares compounds with Arrestin-AP2 inh. GST-fluorescein binding to GSH beads, fluorescence. inhibition, % at 10 µM. 1,300 compounds, 2% hits. AID 588338;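 active = inhibition above 50%, about 3 SD of the inhibition seen with non-fluorescent compounds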;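 also: fluorescein maleimide labelled GST captured on 4 micron glutathione beads; higher means more loss of bead fluorescence from quenching or blocked binding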
Neddyl inh conf: cullin neddylation inhibition, confirmation. 1,800 compounds, 13% hits. calls only at 25 µM. AID 652217. TR-FRET cullin neddylation biochemical assay. shares compounds with Neddyl block; in the data active = inhibition above about 40%;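 also: neddylation substrate is the cullin 1 ring ligase complex with SKP2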
Each line names hits and unclear results; the compound was inactive in the other large screens (follow-up assays come after a bar, where shown). Sampled rows, rich in hits. Any-hit rate of the full collection: about 1.7%.

CCn1nc(NC(=O)CC(C)C)c2cc3cccc(C)c3nc21	Arrestin-AP2 inh 55 | Arr AP2 CP1 inactive | GST GSH counter inactive
CCOc1ccc(-c2c(C(=O)N/N=C(\C)c3ccccc3OC)nnn2-c2nonc2N)cc1	none | Yeast cmpd fluor inactive | Mdr1 pump inh inactive | CaCdr2 efflux inh inactive | CaCdr1 efflux inh inactive
COCCCn1c(=S)[nH]c2ccc(N3CCOCC3)cc2c1=O	Efflux pump mplx 1.4 (not shown: Neddyl block) | Yeast cmpd fluor inactive | Mdr1 pump inh inactive | CaCdr2 efflux inh inactive | CaCdr1 efflux inh inactive
NC(=O)c1cc(-c2ccccc2)nc2ccc(Br)cc12	none | Yeast cmpd fluor inactive | Mdr1 pump inh inactive | CaCdr2 efflux inh inactive | CaCdr1 efflux inh inactive
Cc1cccc2cc(COC(=O)C3CCCO3)c(=O)[nH]c12 (centres undefined)	none
CN(Cc1ccccc1)C(=O)c1ccc2c(c1)NC(=O)C(N1CCOCC1)S2 (centres undefined)	none (no result: Efflux pump mplx)
Cc1ccc(-c2nc(CS(=O)CC(=O)NCc3ccc(Cl)cc3)c(C)o2)cc1 (centres undefined)	none
COc1ccc(C(CCN2CCOCC2)c2c(OC)cc(OC)c3c(-c4ccccc4)cc(=O)oc23)cc1 (centres undefined)	Efflux pump mplx 1.6, Neddyl block 45 | Yeast cmpd fluor inactive | Mdr1 pump inh inactive | CaCdr2 efflux inh inactive | CaCdr1 efflux inh inactive | Neddyl inh conf inactive
CCCc1c(C(=O)N/N=C/c2c(OC)ccc3ccccc23)nnn1-c1nonc1N	Neddyl block 49 (no result: DSG3 Ab inh) | Yeast cmpd fluor inactive | Mdr1 pump inh inactive | CaCdr2 efflux inh inactive | CaCdr1 efflux inh inactive | Neddyl inh conf inactive
CC1(C(=O)NS(=O)(=O)C2CC2)CCN(C(=O)COc2ccc(Cl)cc2Cl)C1 (centres undefined)	none (no result: Efflux pump mplx, Arrestin-AP2 inh, DSG3 Ab inh)
NC1=NC[C@@H](Cc2ccc(O)cc2)N1CCCCC1CCCCC1	Efflux pump mplx 1.0 | Yeast cmpd fluor inactive | Mdr1 pump inh inactive | CaCdr2 efflux inh inactive | CaCdr1 efflux inh inactive
CC(c1ccccc1)n1c(Cn2ncc3ccccc3c2=O)n[nH]c1=S (centres undefined)	Arrestin-AP2 inh 54 | Arr AP2 CP1 inactive | GST GSH counter inactive
Cc1cc(C)cc(NC(=O)CCn2c(=S)[nH]c3ccccc3c2=O)c1	none (no result: DSG3 Ab inh)
COc1ccccc1Nc1nc2c(C)cccc2cc1C#N	Arrestin-AP2 inh 57 | Arr AP2 CP1 inactive | GST GSH counter inactive
O=C(NC1CC1)C1CC(=O)N(c2ccc(F)cc2)C1 (centres undefined)	none
O=C(Nc1ccc(C(=O)N2CCOCC2)cc1)C1CCCC1	none (no result: Efflux pump mplx)
COc1ccc(-c2c(-c3cc(OC)cc(OC)c3)sc3ccc(OC)cc23)cc1	none
COc1ccc(OC)c(/C=C2\SC(=S)N(NS(=O)(=O)c3ccccc3)C2=O)c1	none
Oc1ccc(N=Nc2c(O)ccc3ccccc23)cc1	Efflux pump mplx 0.8 | Yeast cmpd fluor inactive | Mdr1 pump inh inactive | CaCdr2 efflux inh 204 | CaCdr1 efflux inh inactive
CCOC(=O)C1CCN(c2cc3c(cc2NC(=O)c2ccc(OC)c(OC)c2)n(C)c(=O)n3C)CC1	none | Arr AP2 CP1 inactive | GST GSH counter inactive
CC(=O)NC1C(=O)N(CCN2CCOCC2)c2ccc(Br)cc21 (centres undefined)	none
Cc1ccccc1SCC(=O)Nc1cc(S(=O)(=O)N2CCOCC2)ccc1N1CCOCC1	Efflux pump mplx 0.8 | Yeast cmpd fluor inactive | Mdr1 pump inh inactive | CaCdr2 efflux inh inactive | CaCdr1 efflux inh inactive
O=C(NCCCCc1ccccc1)c1ccccc1Cl	none
COc1ccccc1NS(=O)(=O)c1cccc(C(=O)NCC2(N(C)C)CCCCC2)c1	none | Arr AP2 CP1 inactive | GST GSH counter inactive
CN(CCc1ccccn1)C(=O)c1cccnc1Oc1ccc(Cl)cc1	none (no result: DSG3 Ab inh)
COc1cccc(NC(=O)CSCc2n[nH]c(=O)[nH]2)c1	none
CCOC(=O)C1=C(COC(=O)CCOc2ccc(OCC)cc2)NC(=O)NC1C (centres undefined)	none (no result: DSG3 Ab inh) | Arr AP2 CP1 inactive | GST GSH counter inactive
COc1ccc(S(=O)(=O)N2CCOCC2)cc1NC(=O)c1ccc(S(=O)(=O)N2CCCCC2)cc1	none (no result: Efflux pump mplx)
COc1ccc(CNC(=O)C2CCN(S(=O)(=O)c3cccc4cccnc34)CC2)cc1	none
O=C(Cn1cc(C(F)(F)F)ccc1=O)N1CCc2ccccc21	Arrestin-AP2 inh 65.3, DSG3 Ab inh inconclusive | Arr AP2 CP1 inactive | GST GSH counter inactive
CCOC(=O)C(C(=O)OCC)c1cc(Br)c2noc3c2c1C(=O)c1ccccc1-3	Efflux pump mplx 0.8, Arrestin-AP2 inh 94 | Yeast cmpd fluor 826 | Mdr1 pump inh inactive | CaCdr2 efflux inh 193 | CaCdr1 efflux inh inactive
CC(C)OC(=O)CSc1nc(Cc2ccccc2)nc2ccccc12	Arrestin-AP2 inh 71 | Arr AP2 CP1 inactive | GST GSH counter inactive
COC(=O)[C@]12CCCCC=C1N(Cc1cccc3ccccc13)C(=O)[C@H](CC(=O)N1CCCCC1)C2	none (no result: Efflux pump mplx, Arrestin-AP2 inh, DSG3 Ab inh)
Cc1ccccc1NC(=O)c1ccc(NC(=O)c2ccco2)cc1	none | Yeast cmpd fluor inactive | Mdr1 pump inh inactive | CaCdr2 efflux inh inactive | CaCdr1 efflux inh inactive
CCOC(=O)C1CCN(S(=O)(=O)c2ccc3c(c2)CCN3C(=O)C2CCC2)CC1	none | Yeast cmpd fluor inactive | Mdr1 pump inh inactive | CaCdr2 efflux inh inactive | CaCdr1 efflux inh inactive
CCOc1ccc(OCC)c(NS(=O)(=O)c2ccc3c(c2)CCN3C(=O)C2CCC2)c1	none | Yeast cmpd fluor inactive | Mdr1 pump inh inactive | CaCdr2 efflux inh inactive | CaCdr1 efflux inh inactive
Cc1ccc(CS(=O)(=O)c2ncc(Cl)c(C(=O)Nc3nnc(C(C)C)s3)n2)cc1	none
CCN1/C(=C\C(=S)Nc2ccccc2)Sc2ccccc21	none
Cn1c(-c2ccc(Cl)nc2)nc2cc(Cl)ccc21	none
COc1ccc(C(=O)NCc2nnc(SCC(=O)N3CCc4ccccc43)n2CCc2ccccc2)cc1	none
COc1ccccc1C(=O)NCCC(=O)N1CCN(C(C)=O)CC1	Arrestin-AP2 inh 61.0 | Arr AP2 CP1 inactive | GST GSH counter inactive
NC(=O)c1cc2cc([N+](=O)[O-])ccc2oc1=O	none
COc1ccc(CCCc2nnc(SCC(=O)Nc3cc(C)c(C)cc3Br)o2)cc1	Efflux pump mplx 0.8 | Yeast cmpd fluor inactive | Mdr1 pump inh inactive | CaCdr2 efflux inh inactive | CaCdr1 efflux inh inactive
CN(c1ccc(F)cc1)S(=O)(=O)c1ccc(Cl)c(C(=O)NCC2(N3CCOCC3)CCCCC2)c1	none (no result: Efflux pump mplx, DSG3 Ab inh) | Arr AP2 CP1 inactive | GST GSH counter inactive
CN(C)c1oc(COc2ccccc2F)nc1C#N	none

Screening results (PubChem)
